Source: ChEMBL document CHEMBL1287742, “Synthetic pseudopterosin analogues: A novel class of antiinflammatory drug candidates” (2010)
“And” between values parts separate entries of the source, which are not always exact repeats. Equal entries are not always repeated. The source made the active and inactive calls. No cut-off for these calls is given here.

Assays:
[1] = system: Mus musculus; experiment: Antiinflammatory activity in mouse assessed as inhibition of PMA-induced ear edema at 25 ug/ear administered topically as single dose after PMA challenge and measured after 3 hrs and 20 mins; type: functional; settings: in the assay text read “simultaneously with PMA” for “after PMA challenge”
Summary of the method: (§1)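 Mouse ear edema: test compound applied topically in acetone to the inside pinna of the left ear together with PMA (2 µg/ear), under brief halothane anesthesia. Right ears received acetone only. Five mice per group. After 3 h 20 min the mice were euthanized and a 6 mm central ear biopsy was weighed. Edema was taken as the left-minus-right weight difference, expressed as % inhibition versus the PMA-only control group.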

[2] = system: Mus musculus; experiment: Antiinflammatory activity in mouse assessed as effective dose per ear for inhibition of PMA-induced ear edema; type: functional; summary of the method: as §1

Row | Structure (SMILES) | inhibition (INH) [1] | ED50 [2] | inhibition [1]
1 | C[C@@H]1CC[C@@H]2CCCc3cc(O[C@@H]4O[C@@H](C)[C@@H](O)[C@@H](O)[C@@H]4O)c(O)c1c32 (relative stereo) | 50% | – | –
2 | CC(C)=C[C@H]1C[C@H](C)[C@H]2CC[C@H](C)c3c(O[C@@H]4OC[C@@H](O)[C@H](O)[C@H]4O)c(O)c(C)c1c32 [PSEUDOPTEROSIN A] | 70% | 12 µg | –
3 | Oc1cc2c3c(c1OC1OC[C@@H](O)[C@H](O)[C@H]1O)CCCC3CCC2 (some centres not stated) | 37% | – | –
4 | C[C@@H]1O[C@@H](Oc2cc3c4c(c2O)C(=O)CCC4CCC3)[C@@H](O)[C@H](O)[C@@H]1O (some centres not stated) | – | – | inactive
5 | C[C@@H]1O[C@@H](Oc2cc3c4c(c2O)CCCC4CCC3)[C@@H](O)[C@H](O)[C@@H]1O (some centres not stated) | 34% | – | –
6 | C[C@@H]1O[C@@H](Oc2c(O)c(C(F)(F)F)c3c4c2CCCC4CCC3)[C@@H](O)[C@H](O)[C@@H]1O (some centres not stated) | 45% and 53% | – | –
7 | C[C@@H]1O[C@@H](Oc2cc3c4c(c2O)C(C)(C)CCC4CCC3)[C@@H](O)[C@H](O)[C@@H]1O (some centres not stated) | 38% | – | –
8 | Oc1c(OC2OC[C@@H](O)[C@H](O)[C@H]2O)cc2c3c1CCCC3CCC2 (some centres not stated) | 44% | – | –
9 | C[C@@H]1OC(Oc2c(O)cc3c4c2CCCC4CCC3)[C@@H](O)[C@H](O)[C@@H]1O (some centres not stated) | 24% | – | –
10 | Cc1c(O)c(O[C@@H]2O[C@@H](C)[C@@H](O)[C@@H](O)[C@@H]2O)c2c3c1CCCC3CCC2 (some centres not stated) | 49% | – | –
11 | C[C@@H]1O[C@@H](Oc2cc3c4c(c2O)[C@@H](C)CC[C@@H]4CCC3)[C@@H](O)[C@H](O)[C@@H]1O (relative stereo) | 58% | – | –
